# Screening data (PubChem)
# Rows were chosen to be rich in hits. Some 9.6% of all compounds tested hit in one or more screens of this group.
# PMI act hi M6P – increases human PMI activity with near-saturating mannose 6-phosphate | P34949 | coupled PMI enzyme assay, resazurin fluorescence, 20 min; stronger effect = higher value; 1 = untreated enzyme, 0 = substrate-free blank | activation factor at 20 µM | 190,000 compounds, 0.34% hits | AID 1216;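 active = activation factor of 2 or more at 20 µM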
# Target sequence (P34949 whole entry, looked up): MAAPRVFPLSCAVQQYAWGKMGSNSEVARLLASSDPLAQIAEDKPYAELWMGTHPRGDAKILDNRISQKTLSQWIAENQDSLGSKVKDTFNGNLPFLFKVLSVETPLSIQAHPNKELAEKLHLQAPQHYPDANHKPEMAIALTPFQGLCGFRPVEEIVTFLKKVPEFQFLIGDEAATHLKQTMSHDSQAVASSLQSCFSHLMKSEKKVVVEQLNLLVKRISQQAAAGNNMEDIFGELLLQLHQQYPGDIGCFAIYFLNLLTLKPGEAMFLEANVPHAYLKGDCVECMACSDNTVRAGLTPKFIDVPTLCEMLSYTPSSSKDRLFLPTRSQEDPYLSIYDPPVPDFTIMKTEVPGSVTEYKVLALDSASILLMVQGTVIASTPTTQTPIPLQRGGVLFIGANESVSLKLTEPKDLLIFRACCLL
#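 Material: human phosphomannose isomerase with PGI, G6PDH, diaphorase coupling enzymes; amount: PMI at 15 ng/mL final; also added: Mannose-6-phosphate 1.0 mM (near-saturating) plus 0.22 mM NADP+; incubation: enzyme reaction with compound 20 min at room temperature; signal: resorufin fluorescence (Ex 544/Em 590 nm) from resazurin via diaphorase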
# L major viab – reduces viability of Leishmania major promastigotes. resazurin fluorescence viability. inhibition, % at 10 µM. 200,000 compounds, 9% hits. AID 1063; in the data active = inhibition above about 50%;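 also: promastigotes grown with compound for 44 hours at 28 °C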
# PTEN del growth – suppresses growth of cells with PTEN deletion | AID 827 | 140,000 compounds, 1.2% hits | viability, % at 10 µM | HCT116 PTEN-null viability, CellTiter-Glo, 60 h; stronger effect = lower value;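 active = viability at or below a set limit, 4 SD under the median of all tested compounds, cut at about 3.7% in these data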;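 also: PTEN knockout HCT116 line with beta catenin targeted HCT116 as companion control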
# bCat KO growth – beta-catenin-lacking colon tumor cell growth suppression | HCT116 beta-catenin knockout viability, CellTiter-Glo, 60 h; stronger effect = lower value | viability, % at 10 µM | 140,000 compounds, 1.5% hits | AID 818;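 active = viability at or under a set limit, the compound median less 4 SD, cut at about 6% in these data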
# PMI activator – increases human mannose-6-phosphate isomerase activity; purified human PMI, coupled resazurin fluorescence, 20 min; stronger effect = higher value; 1 = vehicle control, 0 substrate-free wells; activation factor at 20 µM; 190,000 compounds, 0.005% hits;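 active = activation factor of 2 or more at 20 µM, relative to plate controls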
# A number is an active result; - = inactive; . = no result shown.
SMILES,PMI act hi M6P,L major viab,PTEN del growth,bCat KO growth,PMI activator
OC(COc1ccc(CNCCc2ccc(C(F)(F)F)cc2)cc1)CN1CCCCC1 (stereo not given),-,100,.,.,-
CCNc1nc(SCCOc2ccc(Br)cc2)nc(N(C)C)n1,-,58,.,.,-
CC1=C(C)/C(=N\OC(=O)/C=C/c2ccccc2)C=CC1=O,-,100,-,-,-
CC(=O)Nc1ccc(N=Cc2ccc[nH]2)cc1,-,-,-,-,-
Cc1ccccc1Nc1cc(C)c2c(O)cccc2n1,-,75.0,-,-,-
C=CCN(c1ccccc1OC)S(=O)(=O)c1cccc(C(=O)OCC(=O)c2c[nH]c3ccccc23)c1,-,97,-,-,-
O=C1CC(N(CCc2ccccc2)C(=S)Nc2ccccc2)C(=O)N1c1ccccc1 (stereo not given),-,-,-,-,-
FC(F)(F)c1cccc(Cc2noc(CN3CCC(c4ccncc4)CC3)n2)c1,-,98,.,.,-
CN(C)CCCNC(=O)c1cc2c3ccccc3n(C)c2s1,-,90.7,-,-,-
CS(=O)(=O)N(Cc1ccccc1)c1ccc(C(=O)N2CCN(c3cccc(Cl)c3)CC2)cc1,-,73,-,-,-
CCN(CC)c1ccc(/C=N/N2CCN(Cc3ccccc3)CC2)c(O)c1,-,92.4,-,-,-
C/C(CC(=O)Nc1c(C)cc(C)cc1C)=N\NC(=O)c1cnccn1,-,-,-,-,-
O=c1[nH][nH]c(-c2ccccc2O)c1C(C[N+](=O)[O-])c1ccc(Br)cc1 (stereo not given),-,100.4,1.6,4.2,-
CCOC(=O)c1cc(-c2ccccc2)n(CC(=O)Nc2ccc(OC)cc2)c1C,-,51,-,-,-
CN1CCN(c2ccccc2NC(=O)c2cccc([N+](=O)[O-])c2)CC1,-,-,.,.,-
S=C(Nc1ccccc1Cl)NC1CCC(NC(=S)Nc2ccccc2Cl)CC1 (stereo not given),-,-,.,.,-
O=C(NC1CCCc2ccccc21)C(Cc1ccccc1)NS(=O)(=O)c1cccs1 (stereo not given),-,77,-,-,-
O=C(Cn1cnc([N+](=O)[O-])n1)N/N=C/c1ccccc1O,-,100,-,-,-
Clc1ccc(C2=C3CCCCn4c(-c5ccccc5)c[n+](c43)C2)cc1,-,100,-,-,-
O=C(O)c1cn(C2CC2)c2cc(N3CCN(S(=O)(=O)c4ccc5c(c4)OCCO5)CC3)c(F)cc2c1=O,-,-,.,.,-
CCOc1ccc(-c2cn(-c3ccc(OC)cc3)c(SC)n2)cc1,-,51,-,-,-
Cc1cc(C)nc(SCc2ccc(C(=O)N/N=C/c3cccc(O)c3O)cc2)n1,-,98,-,-,-
CCC(=O)OCCNc1cc(SCCC(=O)OC)c2nonc2c1[N+](=O)[O-],-,-,-,-,-
CCn1c(SCC(=O)Nc2cccc(C(C)=O)c2)nnc1C(C)C,-,-,-,-,-
C=CCSc1nnc(C)c(/C=C/Nc2ccc(Cl)cc2)n1,-,-,.,.,-
SMILES,PMI act hi M6P,L major viab,PTEN del growth,bCat KO growth,PMI activator
Cc1ccc(-c2nnn(CC(=O)N(c3ccccc3F)C(C(=O)NCC3CCCO3)c3c[nH]c4ccccc34)n2)cc1 (stereo not given),-,88,-,-,-
CN1C(=O)c2ccccc2OC1(C)Cc1ccccc1 (stereo not given),-,-,-,-,-
CC(/C=C/C=C/c1ccccc1)=N\NC(=O)c1cccnc1,2.1,-,.,.,-
O=C(C1=C[C@@H](C2CCCCC2)C[C@@H](OCc2ccc(CO)cc2)O1)N1CCN(Cc2ccc3c(c2)OCO3)CC1,-,57,.,.,-
O=C(Nc1cccc(Cl)c1)/C(=C\c1cccnc1)NC(=O)c1ccco1,-,-,.,.,-
CC(C)(CN1CCCCC1)NS(=O)(=O)c1ccc(Cl)cc1,-,90.1,-,-,-
C/C(=N\NC(=O)CCCNc1ccccc1)c1ccncc1,-,-,.,.,-
O=C(Nc1ccc(-c2noc(CCc3ccccc3)n2)cc1)c1cccnc1,-,50.1,-,-,-
NC(Cc1ccccc1)C(O)(c1ccccc1)c1ccccc1 (stereo not given),-,-,.,.,-
CC(C(=O)c1ccc(Br)cc1)[n+]1cccc(NC(=O)c2ccccc2)c1 (stereo not given),-,56,-,-,-
Oc1ccccc1-c1nc2cnccn2c1Nc1ccc2c(c1)OCCO2,-,77,3.3,4.3,-
Cc1c(C(=O)NN)nc2ccccn12,-,-,-,-,-
CC(C)Cn1c(/C=C/c2ccco2)nc2ccccc21,-,61,-,-,-
O=[N+]([O-])C1=CC=C2C(=NC3(CCCCC3)N2O)C1=NCCc1ccccc1,-,75,.,.,-
COC(=O)C1CCN(C(=O)CCC2CCCCC2)CC1,-,-,-,-,-
Cc1noc(C)c1S(=O)(=O)N1CCC(C(=O)NCCC2=CCCCC2)CC1,-,100,-,-,-
CCc1c(C)nc2cc(-c3ccc(OC)c(OC)c3)nn2c1NCC1CC1,-,100.6,-,-,-
Cc1nc(N/N=C/c2ccc(O)cc2)c2cnn(-c3ccccc3)c2n1,-,67,.,.,-
Nc1nc(-c2ccc(Cl)cc2)nn1C(=O)c1ccco1,-,-,.,.,-
COc1ccc(C2(CCN)CC(C)N(C)CC2C)cc1 (stereo not given),-,-,-,-,-
Cc1ccc(N(NC(=O)C(O)(c2ccccc2)c2ccccc2)C(=O)CCl)cc1,-,88,3.4,3.3,-
CCC(=O)NC(c1ccco1)c1cc(Cl)c2cccnc2c1O (stereo not given),.,-,.,.,.
Cc1nn(C)c(C)c1S(=O)(=O)N1CCC(C(=O)NCCC2=CCCCC2)CC1,-,-,-,-,-
O=C(O)CCSc1nnc(-c2cccnc2)n1-c1ccccc1,-,-,-,-,-
OCCC1CN(Cc2ccon2)CCN1Cc1ccccc1 (stereo not given),-,-,.,.,-
SMILES,PMI act hi M6P,L major viab,PTEN del growth,bCat KO growth,PMI activator
CCOc1ccc(-c2ncncc2-c2ccc(OC)cc2)c(O)c1,-,-,-,-,-
O=C(Nc1ccccc1Oc1ccccc1)c1ccccc1F,-,-,-,-,-
Cc1ccc2c(c1)Oc1ccc(NC(=O)CCl)cc1C(=O)N2,-,98,.,.,-
O=C1N(Cc2cccc(Cl)c2)C[C@@H]2C[C@@H](c3ccc4nonc4c3)N3CCC[C@@]123,-,59.7,.,.,-
CSc1ccc(CN2CCN(CCC(C)C)C(CCO)C2)cc1 (stereo not given),-,78.0,.,.,-
COc1ccccc1NC(=O)CC(NC1CCCCC1)C(=O)O (stereo not given),-,-,-,-,-
COc1ccc(CN(Cc2ccccn2)S(=O)(=O)c2ccc(-n3cnnn3)c(OC)c2)cc1,-,79.8,-,-,-
Cc1ccc(NC(=O)C2SC(=Nc3ccccc3)C(C(=O)Nc3ccc(Cl)cc3)=C2N)cc1 (stereo not given),-,-,.,.,-
Cc1c(Br)c([N+](=O)[O-])nn1C(C)C(=O)Nc1c(C)n(C)n(-c2ccccc2)c1=O (stereo not given),-,-,-,-,-
COCCCNC(=O)/C=C/c1ccc(Cl)cc1Cl,-,-,-,-,-
CCS(=O)(=O)NCC(c1cccnc1)N1CCN(c2ccccc2)CC1 (stereo not given),-,-,-,-,-
C(=N\NC1=Nc2cccc3cccc1c23)/c1ccccc1,-,-,-,-,-
O=C(Nc1nnc(-c2ccccc2)o1)c1cc(Cl)sc1Cl,-,-,-,-,-
CCOc1ccc(C2=C/C(=C/c3cccnc3)C(=O)O2)cc1,-,-,-,-,-
COCc1cc(=O)[nH]c(Sc2c(-c3ccccc3)c3ccc(Cl)cc3[nH]c2=O)n1,-,-,-,-,-
COc1cc(/C=C(\C#N)C(=O)Nc2cccnc2)ccc1OC(C)C,-,-,-,-,-
